High-throughput results: PubChem BioAssay, several laboratories
An excerpt weighted towards active compounds, which were near 2.6% of everything screened.
NR2E3 ag-1: agonists of human nuclear receptor NR2E3 | Q9Y5X4 | GST-NR2E3/biotin-RetCOR TR-FRET, 1536-well | inhibition of corepressor binding, % at 4.78 µM | 320,000 tested, 0.12% active | AID 2300;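 active = percent inhibition above the cutoff of mean plus 3 SD of all tested compounds, set per screening campaign, cut at about 20% in these data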;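 note: 0% = DMSO wells and 100% = biotin wells as full block of FRET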
Target sequence (Q9Y5X4 whole entry, looked up): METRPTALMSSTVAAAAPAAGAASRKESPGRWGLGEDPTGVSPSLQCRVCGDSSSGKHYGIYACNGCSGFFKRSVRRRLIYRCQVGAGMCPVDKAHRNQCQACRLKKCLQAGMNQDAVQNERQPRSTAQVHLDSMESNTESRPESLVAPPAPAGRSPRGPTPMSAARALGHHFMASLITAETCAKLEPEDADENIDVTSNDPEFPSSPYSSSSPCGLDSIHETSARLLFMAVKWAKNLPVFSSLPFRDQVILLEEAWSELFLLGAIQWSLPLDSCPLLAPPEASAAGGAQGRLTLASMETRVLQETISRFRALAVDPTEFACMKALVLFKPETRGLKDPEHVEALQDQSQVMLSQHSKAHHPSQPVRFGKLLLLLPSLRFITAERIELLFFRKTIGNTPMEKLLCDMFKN
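Test system – NR2E3–RetCOR corepressor complex · Quantity – NR2E3 fusion 1.35 nM · Buffer or medium – Tris pH 7.5 · Incubation – Compound–protein incubation for 5 h at 4 °C · Technique – TR-FRET, Eu(K)-anti-GST donor, streptavidin-D2 acceptor, ex 340, em 617/671 nm · Evaluation – percent inhibition of 671/617 nm emission ratio versus biotin and DMSO controls · Plate – 1536-well format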
PG9 Ab binder: PG9 antibody binding by small molecule | inhibition, % at 6.7 µM | 360,000 tested, 0.43% active | TR-FRET gp120-PG9 antibody binding; in the data active = inhibition above about 8.5%
rCAG binder: molecules binding r(CAG) RNA repeats. r(CAG) RNA repeat, TO-PRO-1 dye displacement fluorescence. 370,000 tested, 1.3% active. inhibition, % at 3 µM;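 active = inhibition above the plate cutoff, the mean of all test compounds on that plate plus 3 SD, cut at about 35% in these data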;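 note: 0% = DMSO alone and 100% = 100 µM mitoxantrone as full dye displacement; higher means more dye released from RNA so lower well fluorescence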
Rev-erbA mod: modulates human Rev-erb alpha binding to DNA; P20393; Rev-erbα–FITC-DNA binding, fluorescence polarization, 90 min; activity, % at 10 µM; 370,000 tested, 0.79% active; AID 1259318;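 active = activity above about 14%, limit read from the data; passing the limit was not always enough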;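 note: 0% = DMSO wells with 35 nM protein and 100% = DMSO wells with 750 nM protein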
NR2E3 ag-2: human photoreceptor-specific nuclear receptor agonism; inhibition of corepressor binding, % at 3.98 µM; Q9Y5X4; 360,000 tested, 0.35% active; CHO-S Gal4-NCOR/VP16-NR2E3 two-hybrid, luciferase;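 active = inhibition above the mean of all tested compounds plus 3 SD, cut at about 70% in these data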;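 note: 0% = DMSO with NR2E3 transfected cells and 100% = cells lacking NR2E3 construct; higher means lower luciferase signal from less NR2E3 corepressor binding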
NR1D1 mod conf: Rev-erb alpha (human) modulation, hit confirmation | shares compounds with Rev-erbA mod | Rev-erb alpha FITC-DNA binding, fluorescence polarization, 90 min | activation, % at 25 µM | 3,000 tested, 61% active | AID 1259319;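 active = activation at or above a set limit, or at least 3 SD above the negative control mean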;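 note: 0% = 35 nM protein with DMSO and 100% = 750 nM protein high control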
RORg DNA counter: counter-screen for Rev-erb alpha modulators: RORgamma DNA binding; shares compounds with Rev-erbA mod; purified RORgamma protein-FITC-DNA binding, fluorescence polarization; IC50, µM; 910 tested, 8% active; AID 1259320;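 active = Compounds whose fitted half-maximal concentration for disrupting protein-DNA binding is below 10 micromolar; the record names Rev-erb in its text, so the target is in doubt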
* hit, by the source's call; i = inactive; . = no result shown.

SMILES	NR2E3 ag-1	PG9 Ab binder	rCAG binder	Rev-erbA mod	NR2E3 ag-2	NR1D1 mod conf	others
CCc1nc2ccc(C(=O)N3CCN(C(=O)c4ccco4)CC3)cn2c1N(CC)CCOC	.	1	0	-6	5	.
CC(=O)c1cccc(NC(=O)CSc2ccc(-c3sc(C)nc3C)nn2)c1	-1	0	1	1	15	.
CCCCCCSc1ccc(-c2nc3ccc(C)cn3c2NCCCC)cc1OC	.	2	6	16*	-27	6
Cc1ccc(C(=O)CSc2ncnc3sc4c(c23)CCC(C)C4)cc1 (stereo not given)	.	-1	2	68*	-22	24*
COc1ccc(C(=O)OCCN2CCN(C3CN(Cc4cn(Cc5ccccc5Cl)nn4)S(=O)(=O)C3)CC2)cc1OC (stereo not given)	.	.	0	2	.	.
CCCS(=O)(=O)c1c(S(=O)(=O)CCC)c2c(N)cccn2c1C(=O)c1ccc(OC)cc1	-1	-3	19	-1	4	.
O=C1c2ccccc2C(=O)N1/N=C/c1ccc(O)c(O)c1O	.	.	.	.	-25	.
COc1ccc(-c2cc(C(=O)OCC(=O)Nc3cc(C)on3)c3ccccc3n2)cc1OC	6	-1	2	21*	-25	-4
CCNc1ccc(S(=O)(=O)NCCN(C)C)cc1[N+](=O)[O-]	3	0	2	5	-4	.
O=C1c2cccc3c(N4CCCCC4)ccc(c23)C(=O)N1c1ccccc1O	4	1	-33	27*	5	33*	RORg DNA counter=>40
C[C@@H]1CN([C@@H](C)CO)C(=O)CCCn2cc(nn2)CO[C@H]1CN(C)C(=O)Nc1ccc(C(C)(C)C)cc1	.	-1	-3	5	.	.
CC(Cl)C(=O)N1CCC(C(=O)NC2CCCc3ccccc32)CC1 (stereo not given)	.	.	-1	-1	.	.
CCOC(=O)c1nn(-c2ccccc2Cl)c(=O)cc1OCC(=O)Nc1cccc(OC)c1	-3	1	-1	-5	-11	.
CC(C)Nc1ncnc2ccc(Br)cc12	-1	-1	0	-4	47	.
CCc1cc2c(=O)c(-c3cnn(-c4ccccc4)c3)c(C)oc2cc1OCC(=O)Nc1cccc(C)c1	1	-2	4	18	-13	.
O=c1c2ccccc2[nH]c(=S)n1Cc1ccccc1	4	0	0	19*	11	6
CC(=O)N1CCc2cc(N=NC3=C(O)CC(C)(C)CC3=O)ccc21	-1	-3	-15	20*	-8	20*
N#Cc1ccccc1N1CCN(C(=O)C2CCN(c3ncnc4c3sc3cccc(F)c34)CC2)CC1	.	.	10	49*	.	34*	RORg DNA counter=>40
Cc1ccc(NS(=O)(=O)c2ccccc2)c([N+](=O)[O-])c1	.	0	3	0	-16	.
CC(=O)C1=C(C)N(CC(C)C)C(=S)NC1c1cccc(Cl)c1 (stereo not given)	.	1	0	-1	.	.
O=c1[nH]c(-c2ccccc2F)nc2c1sc(=S)n2Cc1ccccc1	1	-3	13	24*	-2	2
CC(=O)Nc1nc(CC(C)C)cc2c1c(=O)oc1ccccc12	2	6	2	27*	-15	3
COc1ccc2oc(C(=O)Nc3ccccc3N3CCOCC3)c(C)c2c1	3	2	8	29*	-26	9
C[C@@H]1CN([C@@H](C)CO)C(=O)CCCn2cc(nn2)CO[C@H]1CN(C)C(=O)Nc1ccc(-c2cccs2)cc1	.	0	5	-3	.	.
c1cc(CCCc2ccncc2)ccn1	3	0	0	0	-14	.
SMILES	NR2E3 ag-1	PG9 Ab binder	rCAG binder	Rev-erbA mod	NR2E3 ag-2	NR1D1 mod conf	others
Nc1ncnc2c1ncn2C1O[C@H](COP(=O)(O)O)[C@@H](O)[C@H]1O (stereo not given in full)	.	.	.	4	.	.
COc1ccc(N(Cc2cc3cccc(C)c3[nH]c2=O)S(=O)(=O)c2ccc(Cl)cc2)cc1	-1	0	3	21*	8	14
COc1ccc(C(=O)Nc2ccc(C(=O)Nc3cccnc3)cc2)cc1	2	1	-2	26*	-19	24*
COCc1cc(N2CCN(C(=O)OC(C)(C)C)C[C@@H]2C)ccc1N1CC[C@H](O)C1	.	1	10	6	.	.
O=C(Nc1ccc(F)cc1)Nc1ccc(Oc2ncnc3cc(Cl)ccc23)nc1	1	1	-1	51*	1	8
O=C(Nc1ccc2c(c1)Cc1ccccc1-2)NC1CCCCN(Cc2ccc(Cl)cc2)C1=O (stereo not given)	.	.	13	1	.	.
CC(C)=CCC[C@](C)(O[C@@H]1O[C@H](CO[C@@H]2OC[C@@H](O)[C@H](O)[C@H]2O)[C@@H](O)[C@H](O)[C@H]1O)C1CC[C@]2(C)C1[C@H](O)CC1[C@@]3(C)CC[C@H](O[C@@H]4O[C@H](CO)[C@@H](O)[C@H](O)[C@H]4O)C(C)(C)C3CC[C@]12C (stereo not given in full)	.	1	-6	7	1	.
O=C(Nc1ccc(Oc2cccnc2)cc1)C1CCN(Cc2cc(Cl)ccc2O)CC1	-1	-1	-2	1	-3	.
N#Cc1ccc(-c2ccc(F)cc2)nc1SCC(=O)Nc1sc2c(c1C#N)CCC2	2	0	9	32*	-8	21*
CC(=O)c1ccc(N2CCN(S(=O)(=O)c3ccc4c(c3)CC(C)N4C(=O)C3CC3)CC2)cc1 (stereo not given)	0	1	2	31*	-16	24*
O=c1c(Cl)c(N2CCN(S(=O)(=O)c3ccccc3)CC2)cnn1-c1ccccc1	-3	0	-3	2	1	.
Cc1nc(NC(=O)c2ccc(Cl)cc2)sc1Cc1ccc2c(c1)OCO2	-1	1	5	30*	-47	6
COc1nc(-c2ccccc2)ccc1-c1noc(-c2cccs2)n1	1	2	5	59*	-89	40*	RORg DNA counter=>40
N#Cc1c(-c2ccccc2)oc(=O)c2ccccc12	4	0	1	20*	-17	-2
COc1ccc(-c2ccc(-c3noc(-c4ccccc4F)n3)c(OC)n2)cc1	.	-2	1	38*	4	39*	RORg DNA counter=>40
O=S(=O)(/N=C(/NS(=O)(=O)c1ccccc1)c1ccccc1)c1ccccc1	3	-1	10	-1	-19	.
COc1ccc(NC(=O)N(C)C[C@H]2Oc3ncc(Br)cc3C(=O)N([C@H](C)CO)C[C@@H]2C)cc1	.	2	2	2	9	.
CCCNC(=O)c1ccc(N2CCC3(CC2)CC(c2ccccc2)=NO3)c(NC(=O)c2cccc(OC)c2)c1	4	0	0	20*	-15	1
CN(C)c1ccc(C(O)c2cc3ccccc3s2)cc1 (stereo not given)	.	1	7	6	-147	.
Cc1ccccc1Cn1cc(NC(=O)c2cc(-c3cccs3)on2)cn1	0	5	1	20*	-5	5
O=C(NCc1ccc(F)cc1)c1cc(-c2ccccn2)nc2ccc(S(=O)(=O)N3CCOCC3)cc12	.	0	6	18*	-29	19*
